Assay results taken from ChEMBL document CHEMBL1123501, “Inactivation of leukocyte elastase by aryl azolides and sulfonate salts. Structure-activity relationship studies” (J Med Chem, 1986).
Activity calls are given as the source filed them. The rule behind the calls is not given here.

Target: T1, Neutrophil elastase (Homo sapiens) (UniProt P08246)
T1 sequence (whole entry): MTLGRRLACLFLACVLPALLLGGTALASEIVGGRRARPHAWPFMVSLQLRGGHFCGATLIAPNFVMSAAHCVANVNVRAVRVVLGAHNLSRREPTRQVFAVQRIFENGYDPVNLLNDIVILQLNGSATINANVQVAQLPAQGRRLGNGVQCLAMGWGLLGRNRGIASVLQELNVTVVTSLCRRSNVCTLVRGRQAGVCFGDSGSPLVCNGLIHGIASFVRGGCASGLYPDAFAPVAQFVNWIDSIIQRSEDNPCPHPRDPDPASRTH
Assay: Inhibitory activity against human Leukocyte elastase
Procedure, shortened: (§1)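 Human leukocyte elastase (enzyme stock 3.4 × 10⁻⁵ M in pH 5.5 acetate) incubated at 25 °C with inhibitor (DMSO stock 3.4 × 10⁻⁴ M) in Tris buffer pH 7.2. The inhibitor:enzyme ratio was 10–50. Aliquots taken over time were added to MeOSuc-Ala-Ala-Pro-Val-pNA (stock 3.15 × 10⁻² M). Residual activity was read at 410 nm for 2 min after 30 s, against a DMSO control.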

| K obs / 1 | Structure (SMILES) |
| --- | --- |
| 483 M⁻¹ s⁻¹ | O=C(NCCc1cccc(C(F)(F)F)c1)n1ccnc1 |
| 11700 M⁻¹ s⁻¹ | O=C(Nc1cn(-c2cccc(C(F)(F)F)c2)cn1)n1ccccc1=O |
| 550 M⁻¹ s⁻¹ | COC(=O)C(Cc1ccccc1)NC(=O)S(=O)(=O)O (racemic) |
| 4 M⁻¹ s⁻¹ | O=C(NCCc1ccccc1)S(=O)(=O)O |
| 2070 M⁻¹ s⁻¹ | COC(=O)C(Cc1ccccc1)NC(=O)n1ccnc1 (centres undefined) |
| 317 M⁻¹ s⁻¹ | O=C(Nc1cn(-c2cccc(F)c2)cn1)n1ccccc1=O |
| 18 M⁻¹ s⁻¹ | O=C(NCCc1cccc(F)c1)S(=O)(=O)O |
| 35 M⁻¹ s⁻¹ | O=C(NCCc1ccccc1)n1ccnc1 |
| 823 M⁻¹ s⁻¹ | O=C(Nc1cn(-c2cccc(F)c2)cn1)ON1C(=O)CCC1=O |
| 2330 M⁻¹ s⁻¹ | COC(=O)C(Cc1ccccc1)NC(=O)n1ccccc1=O (centres undefined) |
| 1100 M⁻¹ s⁻¹ | COC(=O)C(Cc1cccc(C(F)(F)F)c1)NC(=O)n1ccnc1 (centres undefined) |
| 13500 M⁻¹ s⁻¹ | O=C(Nc1cn(-c2cccc(C(F)(F)F)c2)cn1)ON1C(=O)CCC1=O |
| 6640 M⁻¹ s⁻¹ | COC(=O)C(Cc1ccccc1)NC(=O)ON1C(=O)CCC1=O (centres undefined) |
| 13 M⁻¹ s⁻¹ | COC(=O)C(Cc1cccc(C(F)(F)F)c1)NC(=O)S(=O)(=O)O (racemic) |
| 38 M⁻¹ s⁻¹ | O=C(NCCc1cccc(F)c1)n1ccnc1 |
| 927 M⁻¹ s⁻¹ | O=C(Nc1cn(-c2ccccc2)cn1)ON1C(=O)CCC1=O |
| 500 M⁻¹ s⁻¹ | O=C(Nc1cn(-c2ccccc2)cn1)n1ccccc1=O |
| 318 M⁻¹ s⁻¹ | COC(=O)C(Cc1cccc(F)c1)NC(=O)n1ccnc1 (centres undefined) |
| 57 M⁻¹ s⁻¹ | COC(=O)C(Cc1cccc(F)c1)NC(=O)S(=O)(=O)O (racemic) |

Target: T1, Neutrophil elastase (Homo sapiens)
Assay: Inhibitory activity against human Leukocyte elastase; inactive (at 243-fold excess of inhibitor over enzyme)

| K obs / 1 | Structure (SMILES) |
| --- | --- |
| inactive | O=C(Nc1cccc(F)c1)S(=O)(=O)O |
| inactive | O=C(NCc1cccc(C(F)(F)F)c1)S(=O)(=O)O |
| inactive | O=C(Nc1cccc(Cl)c1)S(=O)(=O)O |
| inactive | O=C(Nc1ccccc1)S(=O)(=O)O |
| inactive | O=C(Nc1ccccc1C(F)(F)F)S(=O)(=O)O |
| inactive | O=C(Nc1ccc(Cl)cc1)S(=O)(=O)O |
| inactive | O=C(Nc1cccc(C(F)(F)F)c1)S(=O)(=O)O |
| inactive | O=C(Nc1ccc(C(F)(F)F)cc1)S(=O)(=O)O |
| inactive | O=C(NCc1cccc(F)c1)S(=O)(=O)O |

Target: T1, Neutrophil elastase (Homo sapiens)
Assay: Compound was evaluated for the inhibitory activity against human Leukocyte elastase; Inactive
Procedure, shortened: as §1

| K obs / 1 | Structure (SMILES) |
| --- | --- |
| inactive | O=C(Nc1cccc(C(F)(F)F)c1)n1ccnc1 |
| inactive | O=C(Nc1ccccc1C(F)(F)F)n1ccnc1 |
| inactive | O=C(NCc1cccc(C(F)(F)F)c1)n1ccnc1 |
| inactive | O=C(NCc1cccc(F)c1)n1ccnc1 |
| inactive | O=C(NCc1ccc(C(F)(F)F)cc1)n1ccnc1 |
| inactive | O=C(Nc1cccc(F)c1)n1ccnc1 |
